We go through 57 compounds from PubChem BioAssay AID624466 (The Scripps Research Institute Molecular Screening Center, 2012).

In all, about 360,000 compounds went through this assay and about 5,400 (1.5%) were called active. The full list was thinned out, with actives kept by preference. A number with no mark means an inactive call.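 Rule for the calls: active = inhibition above a per-plate cutoff, the mean inhibition of test compounds on that plate plus 3 SD (cut at about 49% in these data); inactive = the rest.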

Chain of Trace amine-associated receptor 1 (Homo sapiens) (Q96RJ0 whole entry, looked up): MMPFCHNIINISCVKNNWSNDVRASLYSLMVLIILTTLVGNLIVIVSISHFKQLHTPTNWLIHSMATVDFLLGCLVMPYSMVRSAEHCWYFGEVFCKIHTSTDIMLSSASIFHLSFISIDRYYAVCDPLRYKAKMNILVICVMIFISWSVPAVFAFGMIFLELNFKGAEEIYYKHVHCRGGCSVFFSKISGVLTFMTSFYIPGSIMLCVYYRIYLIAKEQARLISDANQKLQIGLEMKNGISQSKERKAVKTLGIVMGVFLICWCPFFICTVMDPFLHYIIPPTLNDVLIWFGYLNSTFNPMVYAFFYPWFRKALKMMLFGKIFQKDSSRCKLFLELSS

This assay addresses Trace amine-associated receptor 1 (Homo sapiens) (UniProt Q96RJ0). As to the kind of experiment: human TAAR1 antagonists, primary screen, Fluo-8 calcium fluorescence, CHO RD-HGA16 cells (AID 624466).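 Note: 0% = DMSO plus EC80 beta-PEA response and 100% = DMSO alone without agonist.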 Particulars: CHO RD-HGA16 TAAR1, Fluo-8 calcium fluorescence, antagonist; at 3 µM; active compounds read high. In outline:
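Test system: RD-HGA16 CHO cells with stable hTAAR1 and Gα16 / Probe or stimulus: EC80 β-phenethylamine stimulus / Times: seeding 17-24 h prior, 75-min 37 °C, 30-min RT dye loading / Detection: Fluo-8 calcium-sensitive fluorescence / Read-out basis: % inhibition scaled between DMSO and EC80 PEA controls / Repeats: singlicate, one well per test compound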
`COc1cccc(CCNC(=O)COc2cccc3c2OC(C)(C)C3)c1`: the inhibition is 3.3%. The same measure for `COC(=O)c1cc(OC)c(OC)cc1NC(=O)CSc1ccc(C)cc1`: -0.75%; for `CNC(=O)CSc1nnc(CCc2ccccc2)n1-c1ccccc1`: 10.8%. The same measure for `Cc1nn(-c2ccccc2)c(C)c1NC(=O)COC(=O)c1cc(Cl)ccc1O`: 68.3% (active). Turning to `Cc1cccc(C)c1NC(=O)C(c1ccc(C(F)(F)F)cc1)n1c(=O)c(-c2ccco2)nc2ccccc21` (configuration not stated), the inhibition is -9.78%. On to `CCOC(=O)C1=C(C(=O)OCC)C2N(Cc3ccc(C#N)cc3)c3ccccc3[C@@]23C[C@@H](C(=O)OC)N(S(=O)(=O)c2ccc(F)cc2)C3=N1` (some centres not stated), for which the inhibition was -16.3%.

`Cc1cccc(NC(=O)C2CCN(S(=O)(=O)c3cccc4cccnc34)CC2)c1`: the inhibition was 32.8%. For `CCCCNc1ccc(C(=O)Nc2cccc(C)n2)cc1[N+](=O)[O-]`, the inhibition is 24.1%. Then `COc1ccc(C(=O)NC2CCCc3c2cnn3-c2cccc(C)c2C)c(OC)n1` (configuration not stated), with 62.1% (active). Turning to `O=C(NCc1ccccc1)[C@H]1CCCN1C(=O)[C@H]1CCCN1C(=O)N1CCOCC1`, the inhibition is 15.4%. As to `CCC(c1nnnn1Cc1ccco1)N(Cc1cc2cc(OC)ccc2[nH]c1=O)C1CCCCC1` (configuration not stated), the inhibition is -35.8%.

Take `CC(=O)c1ccc(N2CCN(C(=O)c3ccc4nc[nH]c4c3)CC2)cc1`: the inhibition was -29.8%. The same measure for `O=C1NC[C@H](CCCCN2C[C@H](Cc3ccccc3)N(Cc3ccccc3)C(=O)C2=O)N(CCc2ccc(O)cc2)C1=O`: -9.2%; for `O=C(NCCN1CCOCC1)c1ccccc1N1C(=O)[C@@H]2Cc3c([nH]c4ccccc34)C(c3cccc(Cl)c3)N2C1=O` (some centres not stated): 68.8% (active). Turning to `COCCn1c(=NC(=O)c2ccccc2[N+](=O)[O-])sc2cc(S(C)(=O)=O)ccc21`, the inhibition is -0.74%.

Turning to `COCCNC(=S)N(C)[C@H]1C[C@H]2c3[nH]c4ccccc4c3CCN2C[C@H]1[C@H](C)O`, the inhibition is -4.21%. Take `Cc1cc(OCCCN2CCN(Cc3ccccc3)CC2)ccc1[N+](=O)[O-]`: the inhibition is -20.9%. `COc1ccc(CNC(=O)C2(CC3CC(c4ccccc4)=NO3)CCN(C(=O)c3cccc(O)c3)CC2)cc1` (configuration not stated): the inhibition was 33.5%. In the case of `CCCNC(=S)N1CCCC(c2nc3ccccc3[nH]2)C1` (configuration not stated), the inhibition is 1.96%. Turning to `CCCCNC(=O)OC1CC2CC1[C@H]1CCCCN1C2=O` (some centres not stated), the inhibition was -1.17%.

With `Cc1c(C(=O)Nc2ccccc2Cl)oc2ccc(S(=O)(=O)N3CCC4(CC3)OCCO4)cc12`, the inhibition is 46.8%. `O=C(Nc1ccc2ccccc2c1)/C(=C\c1ccc2c(c1)OCO2)NC(=O)c1ccco1`: the inhibition was 12.7%.

As to `O=C(O)C1C2C=CC(O2)C1C(=O)NCCc1cccc(Cl)c1` (configuration not stated), the inhibition is 70.5% (active). On to `CN(c1ccccc1)S(=O)(=O)c1cc(C(=O)Nc2nc3ccccc3[nH]2)ccc1Cl`, for which the inhibition was 59% (active). For `COc1ccc(-c2cc(C(=O)N(C)CC(=O)Nc3ccccc3Cl)c3ccccc3n2)cc1OC`, the inhibition is 73.2% (active). `O=S1(=O)CC(N2CCN(CCO)CC2)CN1Cc1cn(Cc2ccc(Cl)cc2)nn1` (configuration not stated): the inhibition is -8.26%. The same measure for `CC(=O)N1CCN(C(=O)c2cc(-c3ccc(Cl)s3)nc3ccccc23)CC1`: 52% (active); for `Brc1ccc(-c2csc(N/N=C/c3cccnc3)n2)cc1`: 15.8%.

On to `Cc1cccc(C)c1NC(=O)N1CC=C(n2c(=O)[nH]c3ccccc32)CC1`, for which the inhibition was 17.3%.

For the compound `CCOc1ncccc1C(=O)OCC(=O)Nc1cccc(S(=O)(=O)N2CCCCCC2)c1`, the inhibition was 63.8% (active).

Turning to `O=C(C1CCCN(S(=O)(=O)c2ccccc2)C1)N1CCN(c2ccc(F)cc2)CC1` (configuration not stated), the inhibition was -6.96%.

Take `O=C(NCc1ccccc1)C(c1ccc(F)cc1)N1CCN(C(=O)C2CCCO2)CC1` (configuration not stated): the inhibition was -21.5%.

Take `NS(=O)(=O)c1ccc(CNC(=O)c2cccc(S(=O)(=O)N3CCc4ccccc43)c2)cc1`: the inhibition was -6.37%. With `O=C(COC(=O)CCCSc1nc2ccccc2[nH]1)Nc1ccc(Oc2ccccc2)cc1`, the inhibition is 67.1% (active). The same measure for `C[C@H](CO)N1C[C@H](C)[C@@H](CN(C)C(=O)Nc2ccccc2F)OCc2cn(nn2)CCCC1=O`: 6.99%; for `O=C(C(=O)N1CCC(c2ccccc2)CC1)c1ccccc1`: -1.49%. The same measure for `CC(C)(C)NC(=O)CN(C(=O)c1csnn1)c1ccccc1-c1ccccc1`: 5.99%.

Take `CSCCC(NC(=O)COc1ccccc1)C(=O)OCc1ccc(Cl)cc1` (configuration not stated): the inhibition was 22.9%. For `NS(=O)(=O)c1cccc(NC(=O)COC(=O)c2cc([N+](=O)[O-])ccc2N2CCCC2)c1`, the inhibition was 7.66%. Then `COc1cc(/C=N\NC(=O)c2nonc2N)c(OC)cc1Br`, with -10.8%; and `CCCOc1ccc(F)cc1-c1cc(C(=O)Nc2ccc(F)c(Cl)c2)[nH]n1`, with 38.5%; and `COc1ccccc1NC(=O)/C=C/C(N)=O`, with -1.16%.

`O=C(Cc1ccc(Cl)cc1)NC(=S)Nc1ccccc1O`: the inhibition was 104% (active). `O=C(Nc1ccc(Br)cc1)C1CCC(=O)N1Cc1ccccc1Cl` (configuration not stated): the inhibition is 11.4%. The same measure for `COc1ccc(NC(=O)CNc2cc(S(=O)(=O)N3CCOCC3)ccc2N2CCOCC2)c(OC)c1`: 14.2%; for `O=c1c2cc(-c3ccccc3)sc2nc2n1N=C(c1cccs1)CS2`: -11.2%. `COc1ccc(C(=O)OCC(=O)c2ccc(C)c(S(=O)(=O)N3CCOCC3)c2)cc1OC`: the inhibition is 47.7%. Then `CCO[C@H]1OC(C(=O)NCc2ccccc2)=C[C@@H](c2coc3ccccc3c2=O)[C@@H]1CCCO`, with 1.58%.

In the case of `C/C(=N/Nc1ccc(Cl)cc1)c1cnnc(-c2ccccc2)n1`, the inhibition is 8.2%. Then `COc1cccc(/C=N/Nc2cc(C)nc(-c3ccccc3O)n2)c1O`, with 64.5% (active).

For the compound `Cc1ccc(S(=O)(=O)N2CCCC2C(=O)NCc2ccco2)cc1` (configuration not stated), the inhibition was -5.82%. The same measure for `CC(=O)Nc1ccc(NC(=O)CS(=O)(=O)c2cn(CC(=O)N3CCCCC3)c3ccccc23)cc1`: -35.2%; for `O=C(Nc1ccon1)c1nc[nH]c1C(=O)NCc1ccccc1`: -5.83%; for `COc1ccc(-c2cc3nc(C)c(CCC(=O)NC(C)CCc4ccco4)c(C)n3n2)c(OC)c1` (configuration not stated): 8.4%. Consider `O=C(CCS(=O)(=O)Cc1ccccc1)Nc1ccc2c(c1)OCCO2`, for which the inhibition is -13.2%.

Turning to `C[C@H](O)[C@@H]1C(=O)N2CCc3c([nH]c4ccccc34)[C@@H]2C[C@@H]1N(C)C(=O)Nc1ccc(F)cc1`, the inhibition is -21.1%. On to `COc1ccccc1C(=O)N1O[C@]23C=C[C@]14C[C@@H](O)CC[C@]4(C)C2CC[C@]1(C)[C@@H]([C@H](C)/C=C/[C@H](C)C(C)C)CC[C@H]13` (some centres not stated), for which the inhibition is 2.31%.

What is called inhibition is the drop in the measured response relative to a control, in per cent.
